Our source for the Activity values is ChEMBL document CHEMBL3861961, “Effects of Functional Groups and Sugar Composition of Quercetin Derivatives on Their Radical Scavenging Properties” (J Nat Prod, 2016).

Test [1] in a line: Antioxidant activity assessed as DPPH free radical scavenging activity by measuring decrease in signal intensity at 0.015 mmol measured after 30 mins in presence of 3-Omethylquercetin by 13C-NMR spectroscopy. (In general: The DPPH test is a chemical assay of radical scavenging.)
A short description of test [2]: Antioxidant activity assessed as DPPH free radical scavenging activity at 5 uM after 15 to 60 mins in presence of CuSO4.5H2O. Type of test: functional. The method, boiled down:
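Samples (0.2 mM in MeOH) mixed 1:1 by volume with CuSO4·5H2O (0.4 mM in MeOH), held 1.5 h at room temperature. DPPH step: 74 μM DPPH final in H2O/MeOH (5/3), sample 5 μM final. Mixture left standing, then absorbance read at 545 nm after 15, 30 and 60 min. Wells without compound were negative controls. At least triplicate.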

A short description of test [3]: Antioxidant activity assessed as DPPH free radical scavenging activity by measuring remaining DPPH at 5 uM after 15 to 60 mins relative to trolox. Type of test: functional. The method, boiled down:
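DPPH 74 μM final in H2O/MeOH (5/3), mixed vigorously with sample (0.1 mM stock in MeOH; 5 μM final) and left standing. Absorbance at 545 nm read at 15, 30 and 60 min. Wells without compound served as negative controls. At least three replicates per compound and control.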

The source made the active and inactive calls. The calls are words filed in the database; no cut-off is given here. Bounds are passed on as bounds.

For the molecule `COC(=O)c1cc(O)c(O)c(O)c1`, the outcome in test [1] was Active.

Consider `COc1cc(-c2oc3cc(O)cc(O)c3c(=O)c2O[C@@H]2O[C@H](CO)[C@H](O)[C@H](O)[C@H]2O)ccc1O`, for which, in test [2], the result was Active.

On to `COc1ccc(-c2oc3cc(O)cc(O)c3c(=O)c2O)cc1O`, for which the result in test [2] was Active.

With `O=C(O[C@H]1[C@H](Oc2c(-c3ccc(O)c(O)c3)oc3cc(O)cc(O)c3c2=O)O[C@H](CO)[C@@H](O)[C@@H]1OC(=O)c1cc(O)c(O)c(O)c1)c1cc(O)c(O)c(O)c1`, in test [2], the Activity is < 35%.

`O=c1c(O)c(-c2ccc(O)c(O)c2)oc2cc(O)cc(O)c12`: the Activity in test [3] was < 70%. In addition, the outcome in test [2] was Active.

In the case of `COc1c(-c2ccc(O)c(O)c2)oc2cc(O)cc(O)c2c1=O`, the Activity in test [3] was < 70%. For the same molecule, the outcome in test [2] was Active.

For the molecule `O=c1c(O[C@@H]2O[C@H](CO)[C@H](O)[C@H](O)[C@H]2O)c(-c2ccc(O)c(O)c2)oc2cc(O)cc(O)c12`, in test [3], the Activity is < 70%. In test [2], the outcome was Active.

As for `O=C(OC[C@H]1O[C@@H](Oc2c(-c3ccc(O)c(O)c3)oc3cc(O)cc(O)c3c2=O)[C@H](O)[C@@H](O)[C@@H]1O)c1cc(O)c(O)c(O)c1`, in test [2], the Activity is < 35%.

As for `COc1cc(O)cc2oc(-c3ccc(O)c(O)c3)c(O[C@@H]3O[C@H](CO)[C@H](O)[C@H](O)[C@H]3O)c(=O)c12`, the Activity in test [3] was < 70%. The result in test [2] was Active.

Regarding `O=C(O[C@H]1[C@H](O)[C@@H](O)[C@H](Oc2c(-c3ccc(O)c(O)c3)oc3cc(O)cc(O)c3c2=O)O[C@@H]1CO)c1cc(O)c(O)c(O)c1`, in test [2], the Activity was < 35%.

As to `O=C(O[C@H]1[C@H](Oc2c(-c3ccc(O)c(O)c3)oc3cc(O)cc(O)c3c2=O)O[C@H](CO)[C@@H](O)[C@@H]1O)c1cc(O)c(O)c(O)c1`, in test [2], the Activity is < 35%.

Take `COc1cc(-c2oc3cc(O)cc(O)c3c(=O)c2O[C@@H]2O[C@H](CO)[C@@H](O)[C@H](O)[C@H]2O)ccc1O`: in test [2], the result was Active.

`COc1cc(-c2oc3cc(O)cc(O)c3c(=O)c2O)ccc1O`: the result in test [2] was Active.

As to `COc1cc(O)cc2oc(-c3ccc(O)c(O)c3)c(O)c(=O)c12`, in test [3], the Activity is < 70%. In addition, the outcome in test [2] was Active.

Regarding `COc1cc(O)cc2oc(-c3ccc(O)c(O)c3)c(O[C@@H]3O[C@H](CO)[C@@H](O)[C@H](O)[C@H]3O)c(=O)c12`, in test [3], the Activity was < 70%. In addition, the result in test [2] was Active.

Regarding `O=c1c(O[C@@H]2O[C@H](CO)[C@@H](O)[C@H](O)[C@H]2O)c(-c2ccc(O)c(O)c2)oc2cc(O)cc(O)c12`, the Activity in test [3] was < 70%. Besides, the outcome in test [2] was Active.

`O=C(O[C@@H]1[C@@H](O)[C@H](Oc2c(-c3ccc(O)c(O)c3)oc3cc(O)cc(O)c3c2=O)O[C@H](CO)[C@H]1O)c1cc(O)c(O)c(O)c1`: the Activity in test [2] was < 35%.
